Assays:
[1] = molecular target: T1, Cysteinyl leukotriene receptor 1 (Cavia porcellus, UniProt Q2NNR5); experiment: Inhibition constant for displacement of [3H]LTD4 on guinea pig lung parenchymal membranes; format: tissue-based, Lung parenchyma
T1 sequence (Q2NNR5 whole entry): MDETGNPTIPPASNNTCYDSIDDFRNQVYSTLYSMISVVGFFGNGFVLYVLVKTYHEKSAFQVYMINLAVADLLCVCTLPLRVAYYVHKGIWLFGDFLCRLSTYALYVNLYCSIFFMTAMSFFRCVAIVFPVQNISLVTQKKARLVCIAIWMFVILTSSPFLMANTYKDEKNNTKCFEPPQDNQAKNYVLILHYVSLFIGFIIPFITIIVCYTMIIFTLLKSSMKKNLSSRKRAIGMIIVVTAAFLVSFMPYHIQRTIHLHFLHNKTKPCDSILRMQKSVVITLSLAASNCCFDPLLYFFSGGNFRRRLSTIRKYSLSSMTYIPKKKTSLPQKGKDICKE
Outline: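 Guinea pig lung parenchymal membranes; competitive displacement of [3H]LTD4. Ki taken as mean of two experiments, each run in duplicate on separate membrane batches.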

[2] = molecular target: T2, Cysteinyl leukotriene receptor 1 (Cavia porcellus) (UniProt Q2NNR5); experiment: Binding constant in guinea pig tracheal spirals with LTE4; format: tissue-based; details: Trachea
T2 sequence (whole entry): T1 sequence (Q2NNR5 whole entry)
Outline: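 Guinea pig tracheal spirals contracted with LTE4 as agonist. Antagonist KB derived from concentration-response curves and reported as -log(KB) (pKB); n = number of concentration-response curves.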

[3] = molecular target: T2, Cysteinyl leukotriene receptor 1 (Cavia porcellus); experiment: Effective dose for the inhibition of percent protection from LTD4-induced dyspnea in a conscious guinea pig administered through oral route; format: functional
Outline: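 Conscious guinea pig dyspnea model with LTD4 challenge; percent protection from dyspnea plotted against dose (oral or intravenous). ED50 obtained by regression using at least three doses from the linear portion of the dose-response curve; SEM for percent protection was generally ≤25% at each dose.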

[4] = test system: Cysteinyl leukotriene receptor (Cavia porcellus); experiment: Inhibition of percent protection from LTD4-induced dyspnea in a conscious guinea pig administered intravenously
Cavia porcellus [5] = experiment: (§1) ED50 (p.o.) / ED50 (i.v.) ratio of the compound; format: functional
Outline: (§2)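 Ratio of oral ED50 to intravenous ED50 from the conscious guinea pig LTD4-induced dyspnea model, used as an index of oral bioavailability.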

[6] = Partition coefficient (logP); details: octanol/water
Cavia porcellus [7] = experiment: Percent inhibition of protection from LTD4-induced dyspnea in a conscious guinea pig administered through oral route at a dose of 3 umol/kg; format: functional
[8] = Compound was evaluated for clearance in rat; format: ADME, organism-based; details: in vivo
Rattus norvegicus = species on record: Rattus norvegicus; experiment: Compound was evaluated for the pharmacokinetic characters in Rat; format: ADME, organism-based; details: in vivo
[9] = molecular target: Beta-1 adrenergic receptor (Cavia porcellus) (UniProt B0FL73); experiment: Compound was evaluated for the selectivity of Beta 1 adrenergic receptors isolated from guinea pig right atrium by displacing isoproterenol; format: functional, tissue-based; details: Cardiac atrium
Outline: (§3)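 Isolated-tissue functional selectivity screen, run at a single standard concentration of 10 μM, recording any change in the response to the receptor agonist.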

[10] = molecular target: Histamine H1 receptor (Cavia porcellus) (UniProt P31389); experiment: Compound was evaluated for the selectivity of Histaminergic 1 receptor isolated from guinea pig ileum by displacing histamine; format: tissue-based; outline: as §3
[11] = molecular target: Alpha-2 adrenergic receptor (Mus musculus) (UniProt P30545+Q01338+Q01337); experiment: Compound was evaluated for the selectivity of alpha 2 adrenergic receptors isolated from mouse vas deferens by displacing clonidine; format: functional, tissue-based; outline: as §3
[12] = molecular target: T3, Thromboxane A2 receptor (Rattus norvegicus) (UniProt P34978); experiment: Compound was evaluated for the selectivity of Thromboxane 1 receptors isolated from rat aorta by displacing U-46,619; format: functional, tissue-based; outline: as §3
T3 sequence (whole entry): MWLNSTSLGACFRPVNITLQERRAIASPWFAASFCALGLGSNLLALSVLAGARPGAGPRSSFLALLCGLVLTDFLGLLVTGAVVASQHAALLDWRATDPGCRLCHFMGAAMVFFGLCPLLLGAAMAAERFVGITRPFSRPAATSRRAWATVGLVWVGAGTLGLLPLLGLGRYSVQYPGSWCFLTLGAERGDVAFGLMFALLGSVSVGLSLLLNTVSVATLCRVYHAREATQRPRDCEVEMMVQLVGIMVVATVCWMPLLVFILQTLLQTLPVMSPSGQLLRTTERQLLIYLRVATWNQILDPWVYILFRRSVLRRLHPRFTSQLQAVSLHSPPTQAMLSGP

[13] = molecular target: Muscarinic acetylcholine receptor (Homo sapiens) (UniProt P20309+P08173+P11229+P08172+P08912); experiment: Compound was evaluated for the selectivity of Muscarinic receptors isolated from guinea pig ileum by displacing acetylcholine; format: tissue-based; details: Cavia porcellus, target entry is the homologue from another species; outline: as §3
[14] = molecular target: T4, Prostaglandin E2 receptor EP1 subtype (Homo sapiens) (UniProt P34995); experiment: Compound was evaluated for the selectivity of Prostaglandin 1 receptors isolated from guinea pig ileum by displacing PGE-2; details: Cavia porcellus, target entry is the homologue from another species
T4 sequence (whole entry): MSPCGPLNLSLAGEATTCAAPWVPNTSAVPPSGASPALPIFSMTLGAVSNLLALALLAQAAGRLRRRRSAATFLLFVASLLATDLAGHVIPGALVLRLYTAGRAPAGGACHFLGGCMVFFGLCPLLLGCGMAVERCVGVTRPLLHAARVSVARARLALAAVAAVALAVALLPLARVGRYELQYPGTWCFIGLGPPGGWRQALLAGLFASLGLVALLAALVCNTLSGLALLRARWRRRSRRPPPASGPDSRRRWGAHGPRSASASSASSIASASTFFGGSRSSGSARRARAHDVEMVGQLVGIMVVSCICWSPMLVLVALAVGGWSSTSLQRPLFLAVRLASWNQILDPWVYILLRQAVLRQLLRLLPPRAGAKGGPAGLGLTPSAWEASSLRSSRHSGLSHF

[15] = Bioavailability in guinea pig; format: ADME, organism-based, Cavia porcellus; details: in vivo
[16] = Compound was evaluated for the oral bioavailability in dog; format: ADME, organism-based, Canis lupus familiaris; details: in vivo, read-out: Bioavailabiility
[17] = Compound was evaluated for the clearance in dog; format: ADME, organism-based, Canis lupus familiaris; details: in vivo
[18] = molecular target: Prostaglandin E2 receptor EP2 subtype (Homo sapiens) (UniProt P43116); experiment: Compound was evaluated for the selectivity of Prostaglandin 2 receptors isolated from guinea pig ileum by displacing PGE-2; format: tissue-based; details: Cavia porcellus; Trachea; in the assay text read “guinea pig trachea” for “guinea pig ileum”; target entry is the homologue from another species; outline: as §3
[19] = Clearance in guinea pig; format: ADME, organism-based, Cavia porcellus; details: in vivo
[20] = as §1; format: functional; outline: as §2
[21] = Compound was evaluated for the oral bioavailability in rat; format: ADME, organism-based; details: in vivo, read-out: Bioavailabiility
[22] = Compound was evaluated for the clearance in rat; format: ADME, organism-based; details: in vivo
Cavia porcellus [23] = experiment: Inhibition of protection from LTD4-induced dyspnea in a conscious guinea pig administered through oral route at a dose of 3 umol/kg; format: functional

Histamine H1 receptor (Cavia porcellus), sequence (P31389 whole entry): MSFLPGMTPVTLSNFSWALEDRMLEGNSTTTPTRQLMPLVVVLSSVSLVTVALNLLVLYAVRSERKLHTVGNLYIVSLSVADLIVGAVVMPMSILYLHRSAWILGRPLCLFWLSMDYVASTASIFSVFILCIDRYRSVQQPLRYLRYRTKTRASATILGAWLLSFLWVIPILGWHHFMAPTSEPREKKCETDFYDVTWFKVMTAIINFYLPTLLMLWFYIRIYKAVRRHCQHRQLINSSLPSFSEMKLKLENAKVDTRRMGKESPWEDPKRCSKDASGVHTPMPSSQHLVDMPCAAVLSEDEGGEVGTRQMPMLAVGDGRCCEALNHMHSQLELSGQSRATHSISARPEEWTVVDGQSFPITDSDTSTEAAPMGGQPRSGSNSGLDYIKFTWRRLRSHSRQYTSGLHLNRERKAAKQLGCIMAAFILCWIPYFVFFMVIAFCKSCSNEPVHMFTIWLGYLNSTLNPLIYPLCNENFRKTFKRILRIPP
Prostaglandin E2 receptor EP2 subtype (Homo sapiens), sequence (P43116 whole entry): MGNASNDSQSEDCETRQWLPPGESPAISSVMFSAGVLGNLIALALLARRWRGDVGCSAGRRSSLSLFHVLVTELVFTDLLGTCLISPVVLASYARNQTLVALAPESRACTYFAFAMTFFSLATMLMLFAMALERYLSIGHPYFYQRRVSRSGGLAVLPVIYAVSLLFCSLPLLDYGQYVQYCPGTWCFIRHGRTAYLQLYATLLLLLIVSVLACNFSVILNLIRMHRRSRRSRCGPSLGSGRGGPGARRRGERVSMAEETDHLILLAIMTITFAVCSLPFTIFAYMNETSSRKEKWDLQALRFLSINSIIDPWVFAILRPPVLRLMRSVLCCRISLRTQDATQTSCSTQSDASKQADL
Beta-1 adrenergic receptor (Cavia porcellus), sequence (B0FL73 1-467): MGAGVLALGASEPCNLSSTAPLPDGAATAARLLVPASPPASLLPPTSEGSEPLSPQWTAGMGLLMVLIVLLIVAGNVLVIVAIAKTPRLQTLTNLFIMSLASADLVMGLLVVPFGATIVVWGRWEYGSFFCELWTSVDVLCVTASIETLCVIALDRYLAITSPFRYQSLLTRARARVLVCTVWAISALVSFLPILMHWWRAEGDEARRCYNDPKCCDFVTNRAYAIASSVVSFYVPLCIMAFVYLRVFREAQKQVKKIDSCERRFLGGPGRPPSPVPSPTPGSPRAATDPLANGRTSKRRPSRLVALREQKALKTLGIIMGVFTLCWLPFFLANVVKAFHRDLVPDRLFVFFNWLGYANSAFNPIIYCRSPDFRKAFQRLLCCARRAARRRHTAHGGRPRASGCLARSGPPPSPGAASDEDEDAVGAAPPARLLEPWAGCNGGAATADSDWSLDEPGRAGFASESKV

SMILES	Ki [1]	pKB [2]	ED50 [3]	also measured
COc1cc(C(=O)NS(=O)(=O)c2ccccc2C)ccc1Cc1cn(C)c2ccc(C(=O)NCC3(CC(F)(F)F)CC3)cc12	4.6 nM	–	–	–
COc1cc(C(=O)NS(=O)(=O)c2ccccc2C)ccc1Cn1cc(C)c2ccc(C(=O)NCC(C)CC(F)(F)F)cc21 (centres undefined)	0.44 nM	9.6	2.29 µmol/kg	–
CCn1cc(Cc2ccc(C(=O)NS(=O)(=O)c3ccccc3C)cc2OC)c2cc(C(=O)NCC(C)CC(F)(F)F)ccc21 (centres undefined)	0.38 nM	10.1	1.42 µmol/kg	ED50 [4]: 0.011 µmol/kg; Ratio (Cavia porcellus [5]): 129
COc1cc(C(=O)NS(=O)(=O)c2ccccc2C)ccc1Cc1cn(C)c2ccc(C(=O)NCC(C)C(F)(F)F)cc12 (centres undefined)	12 nM	–	–	logP [6]: 5.89
COc1cc(C(=O)NS(=O)(=O)c2ccccc2C)ccc1Cn1ccc2ccc(C(=O)NCC(C)CC(F)(F)F)cc21 (centres undefined)	7.7 nM	–	–	–
COc1cc(C(=O)NS(=O)(=O)c2ccccc2C)ccc1Cc1cn(C)c2ccc(C(=O)NCCC(C(F)(F)F)C(F)(F)F)cc12	1.2 nM	9.3	–	inhibition in vivo at 3 µmol/kg (Cavia porcellus [7]): 19%
COc1cc(C(=O)NS(=O)(=O)c2ccccc2Cl)ccc1Cn1ccc2ccc(C(=O)NCC(C)CC(F)(F)F)cc21 (centres undefined)	4.2 nM	8.9	–	–
CCC(C)CNC(=O)c1ccc2c(c1)c(Cc1ccc(C(=O)O)cc1OC)cn2C (centres undefined)	–	–	–	logP [6]: 4.86
COc1cc(C(=O)NS(=O)(=O)c2ccccc2Cl)ccc1Cn1cc(C)c2ccc(C(=O)NCC(C)CC(F)(F)F)cc21 (centres undefined)	4.9 nM	–	–	–
C=C(CNC(=O)c1ccc2c(c1)c(Cc1ccc(C(=O)NS(=O)(=O)c3ccccc3C)cc1OC)cn2C)CC(F)(F)F	3.8 nM	–	–	–
CCC(CNC(=O)c1ccc2c(c1)c(Cc1ccc(C(=O)NS(=O)(=O)c3ccccc3C)cc1OC)cn2CC)C(F)(F)F (centres undefined)	5.3 nM	9	–	–
COc1cc(C(=O)NS(=O)(=O)c2ccccc2C)ccc1Cc1cn(C)c2ccc(C(=O)NC/C(C)=C\C(F)(F)F)cc12	2.1 nM	–	–	–
CCC(CNC(=O)c1ccc2c(c1)c(Cc1ccc(C(=O)NS(=O)(=O)c3ccccc3C)cc1OC)cn2C)CC(F)(F)F (centres undefined)	5.3 nM	9.6	2.64 µmol/kg	logP [6]: 6.45; ED50 [4]: 0.047 µmol/kg; Ratio (Cavia porcellus [5]): 56
COc1cc(C(=O)NS(=O)(=O)c2ccccc2C)ccc1Cc1cn(C)c2ccc(C(=O)NCCC(C)C(F)(F)F)cc12 (centres undefined)	7.3 nM	–	–	logP [6]: 6.3
COc1cc(C(=O)NS(=O)(=O)c2ccccc2C)ccc1Cc1cn(C)c2ccc(C(=O)NCC3CCCC3)cc12	3.2 nM	8.4	19.2 µmol/kg	ED50 [4]: 0.69 µmol/kg; Ratio (Cavia porcellus [5]): 28
COc1cc(C(=O)NS(=O)(=O)c2ccccc2C)ccc1Cc1cn(C)c2ccc(C(=O)NCC(C)(C)CC(F)(F)F)cc12	2.2 nM	8.9	–	–

SMILES	Ki [1]	pKB [2]	ED50 [3]	also measured
COc1cc(C(=O)O)ccc1Cc1cn(C)c2ccc(C(=O)NCC(C)CC(F)(F)F)cc12 (centres undefined)	–	–	–	logP [6]: 5.12
COc1cc(C(=O)NS(=O)(=O)c2ccccc2C)ccc1Cc1cn(C)c2ccc(C(=O)NC[C@@H](C)CC(F)(F)F)cc12	1.45 nM	9.28	3.73 µmol/kg	clearance [8]: 1.67 mL/min/kg; ED50 [4]: 0.047 µmol/kg; Ratio (Cavia porcellus [5]): 79; Pharmacokinetic (Rattus norvegicus): 23%
CCCn1cc(Cc2ccc(C(=O)NS(=O)(=O)c3ccccc3C)cc2OC)c2cc(C(=O)NCC(C)CC(F)(F)F)ccc21 (centres undefined)	1.7 nM	–	–	–
CCC(CC)CNC(=O)c1ccc2c(c1)c(Cc1ccc(C(=O)NS(=O)(=O)c3ccccc3C)cc1OC)cn2C	4.7 nM	8	14.7 µmol/kg	ED50 [4]: 1.09 µmol/kg
COc1cc(C(=O)NS(=O)(=O)c2ccccc2Cl)ccc1Cc1cn(C)c2ccc(C(=O)NCC(C)CC(F)(F)F)cc12 (centres undefined)	0.57 nM	9.7	2.5 µmol/kg	ED50 [4]: 0.024 µmol/kg; Ratio (Cavia porcellus [5]): 110
CCC(CNC(=O)c1ccc2c(c1)c(Cc1ccc(C(=O)NS(=O)(=O)c3ccccc3Br)cc1OC)cn2C)CC(F)(F)F (centres undefined)	2.4 nM	9.3	2.5 µmol/kg	–
COc1cc(C(=O)NS(=O)(=O)c2ccccc2C)ccc1Cc1cn(C)c2ccc(C(=O)NC[C@H](C)CC(F)(F)F)cc12	0.42 nM	10.1	1.14 µmol/kg	pKB [9]: < 5; clearance [8]: 1.17 mL/min/kg; pKB [10]: < 5; pKB [11]: < 5; pKB [12]: < 5; pKB [13]: < 5; pKB [14]: 5.23; bioavailability [15]: 15%; bioavailability [16]: 38%; clearance [17]: 5.17 mL/min/kg; pKB [18]: < 5; ED50 [4]: 0.022 µmol/kg; clearance [19]: 14.2 mL/min/kg; Ratio [20]: 52; bioavailability [21]: 33%
COc1cc(C(=O)NS(=O)(=O)c2ccccc2C)ccc1Cc1cn(C)c2ccc(C(=O)NCC(C)CC(F)(F)F)cc12 (centres undefined)	0.57 nM	9.93	1.44 µmol/kg	logP [6]: 6.18; clearance [22]: 1.83 mL/min/kg; bioavailability [15]: 12%; ED50 [4]: 0.036 µmol/kg; clearance [19]: 12.3 mL/min/kg; Ratio (Cavia porcellus [5]): 40; bioavailability [21]: 33%
CCC(CC)CNC(=O)c1ccc2c(c1)c(Cc1ccc(C(=O)O)cc1OC)cn2C	–	–	–	logP [6]: 5.42
CCC(C)CNC(=O)c1ccc2c(c1)c(Cc1ccc(C(=O)NS(=O)(=O)c3ccccc3C)cc1OC)cn2C (centres undefined)	5.2 nM	8.7	20 µmol/kg	logP [6]: 5.85; ED50 [4]: 1.39 µmol/kg; Ratio (Cavia porcellus [5]): 14
COc1cc(C(=O)NS(=O)(=O)c2ccccc2C)ccc1Cc1cn(C)c2ccc(C(=O)NCCCC(F)(F)F)cc12	7.5 nM	8.7	–	–
CCCCC(CNC(=O)c1ccc2c(c1)c(Cc1ccc(C(=O)NS(=O)(=O)c3ccccc3C)cc1OC)cn2C)C(F)(F)F (centres undefined)	5 nM	8.8	–	–
CCC(CNC(=O)c1ccc2c(c1)c(Cc1ccc(C(=O)O)cc1OC)cn2C)CC(F)(F)F (centres undefined)	–	–	–	logP [6]: 5.53
COc1cc(C(=O)NS(=O)(=O)c2ccccc2C)ccc1Cc1cn(C)c2ccc(NC(=O)OC3CCCC3)cc12	–	9.67	0.54 µmol/kg	–
COc1cc(C(=O)NS(=O)(=O)c2ccccc2C)ccc1Cc1cn(C)c2ccc(C(=O)NCC3CC(F)(F)C(F)(F)C3)cc12	1.3 nM	8.6	–	inhibition in vivo at 3 µmol/kg (Cavia porcellus [23]): 11%

Reference: ChEMBL document CHEMBL1127645, “Synthesis, structure-activity relationships, and pharmacological evaluation of a series of fluorinated 3-benzyl-5-indolecarboxamides: identification of 4-[[5-[((2R)-2-methyl-4,4,4-trifluorobutyl)carbamoyl]-1-methyl indol- 3-yl]methyl]-3-methoxy-N-[(2-methylphenyl)sulfonyl]benzamide, a potent, …” (J Med Chem, 1994)
